An excerpt weighted towards active compounds, which were near 1.2% of everything screened.
Efflux pump inh – blocks antifungal efflux pumps in multiplex yeast assay; S. cerevisiae Candida pump triplex, Nile Red efflux; inhibition, % at 10 µM; hit rate 0.44% among 330,000; AID 485275;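 active = plate passing quality check with inhibition over a set limit, or well fluorescence over plate mean plus 4 SD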;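 also: Nile Red retained in pooled yeast measured as flow cytometry median fluorescence; 0% = buffer negative control and 100% = Enniatin B positive control; higher means more Nile Red kept so more efflux inhibition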
SR-BI HDL uptake – mouse SR-BI HDL lipid transfer inhibition | Q61009 | ldlA[mSR-BI] CHO cells, DiI-HDL uptake fluorescence, 3 h | inhibition, % at 12.5 µM | hit rate 0.96% among 320,000 | AID 488896;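 active = mean replicate inhibition of at least 70% and a set share of replicates each scoring 70 or more; inconclusive = meets just one of the two criteria; inactive = fails both criteria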;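 also: 0% = median of neutral control wells and 100% = median of positive control wells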
Target sequence (Q61009 whole entry, looked up): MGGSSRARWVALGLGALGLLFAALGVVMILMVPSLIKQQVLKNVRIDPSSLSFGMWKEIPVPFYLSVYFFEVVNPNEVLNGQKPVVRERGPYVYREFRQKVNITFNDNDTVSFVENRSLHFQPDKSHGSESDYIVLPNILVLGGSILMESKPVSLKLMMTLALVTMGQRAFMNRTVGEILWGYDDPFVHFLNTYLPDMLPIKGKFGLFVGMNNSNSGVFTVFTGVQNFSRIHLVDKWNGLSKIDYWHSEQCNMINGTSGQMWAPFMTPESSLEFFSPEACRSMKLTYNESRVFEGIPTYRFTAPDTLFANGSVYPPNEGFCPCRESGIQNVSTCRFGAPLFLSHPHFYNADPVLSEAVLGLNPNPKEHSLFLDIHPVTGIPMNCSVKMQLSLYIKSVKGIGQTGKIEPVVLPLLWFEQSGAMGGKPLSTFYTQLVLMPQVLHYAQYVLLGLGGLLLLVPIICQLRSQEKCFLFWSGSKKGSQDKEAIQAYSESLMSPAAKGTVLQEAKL
SR-BI uptake up – SR-BI HDL lipid transfer activation; CHO ldlA[mSR-BI] cells, DiI-HDL uptake fluorescence, 3 h; 100 = double the neutral-control signal; activation, % at 12.5 µM; hit rate 0.096% among 320,000;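 active = mean replicate activation of at least 60% and every replicate at or above 60%; inconclusive = mean or all-replicate condition met, but not both; inactive = mean below 60% and not all replicates reaching 60%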;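 also: 0% = median plate neutral-control signal and 100% = twice that signal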
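System: LDL receptor-deficient CHO ldlA cells overexpressing murine SR-BI | Timing: 3 h uptake period with compound, 37 °C | Medium: HEPES-buffered (25 mM, pH 7.4) F12 plus 0.5% BSA | Dosing: Single-point compound dose | Signal: Bottom-read fluorescence, 550/595 nm | Read-out: Retained DiI signal reflecting DiI-HDL uptake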
FN deposit inh – fibronectin deposition inhibition; hit rate 0.086% among 350,000; AH1F fibroblasts, Alexa488-fibronectin deposition fluorescence, overnight; inhibition, % at 12.6 µM;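 active = mean inhibition across replicates of 30% or more, regardless of how many single replicates reach that level; inconclusive = mean under 30% yet at least half of replicates reach 30%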;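 also: positive control wells lacked labelled fibronectin entirely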
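Material: AH1F fibroblast monolayer depositing Alexa488-labelled fibronectin into matrix | Input: 10000 AH1F cells/well | Medium: DMEM plus 2% serum, read in PBS | Reagent: Alexa488-fibronectin, 24 nM final in well | Compound dosing: One dose per compound, pinned | Schedule: 1 h adhesion, overnight exposure | Measured by: Fluorescence at 485 nm excitation, 525 nm emission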
CaV13 ICDI inh – Disruptors of the CACNA1D IQ motif to Ca2+-dependent inactivation inhibitor domain association, primary screening, Förster resonance energy transfer in intact living … | inhibition, % at 12.3 µM | hit rate 0.098% among 340,000 | AID 743397 | HEK cells, CFP/YFP FRET ICDI-IQ, plate reader, 10 min; percent FRET-ratio fall versus neutral wells;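 active = mean replicate inhibition of at least 30% and at least 1% of replicates passing that level; inconclusive = only one of the two criteria is met; inactive = neither criterion is met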;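 also: 0% = median of the neutral control wells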
* = called active by the depositor; i = inactive; ? = inconclusive; nt = not tested or not shown.

SMILES | Efflux pump inh | SR-BI HDL uptake | SR-BI uptake up | FN deposit inh | CaV13 ICDI inh
NC(=S)N/N=C/c1c(O)ccc2ccccc12 | 0.1 | nt | nt | -7.8 | -3.7
CC1CN(CCC(=O)Nc2ccc3c(c2)OCO3)CC(C)O1 (configuration not stated) | -0.1 | 80.1* | -80.1 | nt | nt
O=C(Nc1nc2ccc(F)cc2s1)C1CCN(S(=O)(=O)c2cc([N+](=O)[O-])ccc2Cl)CC1 | -0.2 | 76.6* | -76.6 | -2.6 | -4.2
C[C@@H]1CN([C@@H](C)CO)S(=O)(=O)c2ccc(-c3ccncc3)cc2O[C@@H]1CN(C)C(=O)Nc1ccc(C(F)(F)F)cc1 | nt | nt | nt | 6.7 | nt
COc1ccccc1CNC(=O)C[C@@H]1C[C@H]2c3cc(NC(=O)NC4CCCC4)ccc3O[C@H]2[C@H](CO)O1 | nt | nt | nt | -12.4 | nt
CCC(=O)N1C[C@H](C)[C@@H](OC)CN(C)C(=O)c2ccc(NC(=O)Nc3ccc(Cl)cc3)cc2OC[C@@H]1C | nt | nt | nt | 5.7 | nt
O=C(c1cccnc1)N1CC[C@@H]2[C@H]1c1cc(-c3cccc(F)c3)ccc1N[C@@H]2CO | nt | nt | nt | 8.7 | nt
COC(=O)c1ccccc1-c1c2ccc(=N)cc-2oc2cc(N)ccc12 | 115.5* | 76.6* | -76.6 | i | -13.4
C[C@@H]1CN([C@@H](C)CO)C(=O)c2cc(C3=CCCC3)cnc2O[C@@H]1CN(C)Cc1ccc(C(=O)O)cc1 | nt | nt | nt | -1.7 | nt
CNC(=S)N/N=C/c1cn(CCOc2cccc(OC)c2)c2ccccc12 | -0.8 | 79.7* | -79.7 | nt | -5.9
CC1=C(/C=C/C(C)=C/C=C/C(C)=C/C(=O)Nc2ccc(O)cc2)C(C)(C)CCC1 | -0.1 | 98.0* | -98.0 | -5.7 | -6.1
CCNC(=O)C[C@@H]1C=C[C@@H](NS(=O)(=O)c2ccc(C)cc2)[C@@H](CO)O1 | nt | nt | nt | 4.6 | nt
C[C@@H]1CN([C@H](C)CO)S(=O)(=O)c2ccc(C#Cc3ccncc3)cc2O[C@H]1CN(C)C(=O)C1CCC1 | nt | nt | nt | -7.9 | nt
CN1C(=O)c2cc(NC(=O)Cc3cccs3)ccc2OC[C@@H]2O[C@H](CC(=O)N[C@@H]3CCN(Cc4ccccc4)C3)CC[C@H]21 | nt | nt | nt | 0.4 | nt
COc1cc(-c2noc(C)c2C(=O)NCc2ccc3c(c2)OCO3)cc(OC)c1OC | -0.1 | -6.9 | 6.9 | 12.2 | -9.8
C[C@H](CO)N1C[C@H](C)[C@@H](CN(C)C(=O)c2ccccn2)Oc2ncc(-c3ccccc3F)cc2C1=O | nt | nt | nt | -7.6 | nt
CCC(C(=O)NC(C)(C)C)N(Cc1ccccc1Cl)C(=O)c1snc(C(N)=O)c1N (configuration not stated) | -0.1 | 5.6 | -5.6 | 4.4 | -3.3
C[C@@H](NC(=O)C[C@@H]1CC[C@@H](NS(=O)(=O)c2cccc(F)c2)[C@@H](CO)O1)c1ccccc1 | nt | nt | nt | -0.1 | nt
COc1ccc(Br)cc1/C=C/C(=O)NC(=S)Nc1ccc(CN2CCOCC2)cc1 | 0.1 | 13.8 | -13.8 | -9.7 | -6.7
CCCCNc1c(-c2ccc(-c3ccc(C(C)=O)cc3)c(OC)c2)nc2cc(C)ccn12 | 0.1 | 72.2* | -72.2 | 2.4 | -5.5
O=C(N/N=C/c1cc([N+](=O)[O-])ccc1O)C12CC3CC(CC(C3)C1)C2 | 0.0 | 135.7* | -135.7 | -0.9 | -6.9
Cc1cc(Br)c(OCc2ccc(C(=O)N/N=C3\CC4CC=CC34)cc2)c(Br)c1 (configuration not stated) | -0.8 | 84.1* | -84.1 | -9.7 | -4.8
COc1ccc(S(=O)(=O)N2CCCC2CNC(=O)C(=O)NC2CCCCCC2)cc1 (configuration not stated) | 0.1 | 49.8 | -49.8 | -3.6 | -5.6
CC(C)C#Cc1cnc2c(c1)C(=O)N([C@@H](C)CO)C[C@H](C)[C@H](CN(C)Cc1ccccn1)O2 | nt | nt | nt | 5.3 | nt
COc1ccc(NC(=O)c2cc(C)cc(C)c2)cc1[N+](=O)[O-] | 0.2 | 79.6* | -79.6 | -2.4 | 8.5
SMILES | Efflux pump inh | SR-BI HDL uptake | SR-BI uptake up | FN deposit inh | CaV13 ICDI inh
CC(C)Cc1cc(C(=O)Nc2ccccc2)c2ccccc2n1 | -0.2 | 70.2* | -70.2 | -1.6 | -1.6
Cc1ccc(OCC(=O)Nc2ccc(C)c(S(=O)(=O)N3CCCCCC3)c2)c([N+](=O)[O-])n1 | 0.0 | 73.5* | -73.5 | -11.6 | -7.9
COc1cc(NC(=O)c2ccccc2)c(OC)cc1NC(=O)CN1C(=O)NC2(CCCCC2C)C1=O (configuration not stated) | 0.0 | 30.0 | -30.0 | -2.7 | -2.8
COC(=O)C[C@@H]1CC[C@@H]2[C@H](COc3ccc(NC(=O)c4cccs4)cc3C(=O)N2C)O1 | nt | nt | nt | -5.3 | nt
COc1ccc(OC)c2sc(NC(=O)c3ccc(Cl)s3)nc12 | 0.1 | 87.2* | -87.2 | 5.8 | -4.6
C[C@H](CO)N1C[C@H](C)[C@H](CN(C)C(=O)Nc2ccc(F)cc2)Oc2c(NC(=O)c3ccncc3)cccc2C1=O | nt | nt | nt | 0.3 | nt
O=C(Nc1ccc(N2CCCC2)cc1)c1ccccc1[N+](=O)[O-] | 0.0 | 7.9 | -7.9 | -16.0 | -4.9
CCN(CCO)Cc1csc2ccc(Cl)cc12 | 0.1 | -70.0 | 70.0* | -1.3 | -4.1
Cc1cc(C)nc(N/N=C/C2=C(N3CCOCC3)C(=C\c3ccc(Cl)cc3)/CC2)n1 | -0.1 | 73.8* | -73.8 | -9.9 | -5.9
O=C(Nc1ccccc1C(=O)O)c1cccc(NC(=O)c2ccccc2Cl)c1 | -0.2 | 34.0 | -34.0 | -7.4 | 8.4
O=C(C[C@@H]1C[C@@H]2c3cc(NC(=O)NC4CCCC4)ccc3O[C@@H]2[C@H](CO)O1)NCc1cc(F)ccc1F | nt | nt | nt | -11.8 | nt
O=C(COc1cccc(Cl)c1)Nc1nc(-c2ccc(S(=O)(=O)N3CCOCC3)cc2)cs1 | nt | 87.5* | -87.5 | nt | 1.0
CCC(C(=O)Nc1ccc(OC)c(Cl)c1)c1ccccc1 (configuration not stated) | -1.7 | 13.9 | -13.9 | 1.5 | -6.0
Cc1cc(C(=O)N/N=C/c2ccc([N+](=O)[O-])cc2)c2ccccc2n1 | 0.2 | 22.9 | -22.9 | 4.0 | -5.1
CCOc1cc(N2CCOCC2)c(OCC)cc1NC(=O)c1ccc2ccccc2n1 | -0.3 | 95.5* | -95.4 | -15.9 | -0.3
CS(=O)(=O)N1CCN(c2ccc(NC(=O)c3ccc([N+](=O)[O-])o3)cc2)CC1 | nt | 5.6 | -5.6 | 36.0* | -1.9
O=C(NNC(=O)c1cc2ccccc2cc1O)NC1CCCCC1 | 0.1 | 114.7* | -114.7 | -22.7 | -2.8
CCOc1nc(C)nc(NC(=O)NS(=O)(=O)c2ccccc2Cl)n1 | -0.1 | -61.2 | 61.2* | 0.9 | -4.5
CSc1ncccc1C(=O)Nc1ncc(C)s1 | 0.1 | 10.9 | -10.9 | 0.9 | -17.5
Cc1ccc(NC(=O)c2cnc(N3CCN(c4ccccn4)CC3)c3ccccc23)c(Br)c1 | 0.3 | 77.8* | -77.8 | -6.0 | -4.9
COCC(=O)Nc1ccc2c(c1)C(=O)N(C)C[C@@H](OC)[C@@H](C)CN(Cc1ccccc1)[C@@H](C)CO2 | nt | nt | nt | -4.3 | nt
CC(C)C[C@@H]1COCc2cn(nn2)CC[C@H](Cc2cccc(Cl)c2)C(=O)N1 | nt | nt | nt | -0.3 | nt
C/C(CC(=O)NCc1ccc(F)cc1)=N\NC(N)=S | -0.2 | 86.7* | -86.7 | -5.2 | -4.6

Bioassay records: PubChem, several laboratories
